Experimental data: PMC4646787 (Science Advances, 2015)
Non-standard residues stand in square brackets, D forms with d. Residues, ends and D or L forms follow the SMILES beside them. sY = N[C@@H](Cc1ccc(OS(=O)(=O)O)cc1)C(=O)O

How the values were obtained:
[1] = biological target: T1, XA21 (Oryza sativa subsp. indica, UniProt Q1MX30); test: Ethylene production in Ubi::XA21 rice leaves; assay type: cell-based, rice (Oryza sativa ssp. japonica); details: 1 μM peptide, 4 hours, gas chromatography, n = 3, Fig. 3C
T1 sequence (Q1MX30 24-1025): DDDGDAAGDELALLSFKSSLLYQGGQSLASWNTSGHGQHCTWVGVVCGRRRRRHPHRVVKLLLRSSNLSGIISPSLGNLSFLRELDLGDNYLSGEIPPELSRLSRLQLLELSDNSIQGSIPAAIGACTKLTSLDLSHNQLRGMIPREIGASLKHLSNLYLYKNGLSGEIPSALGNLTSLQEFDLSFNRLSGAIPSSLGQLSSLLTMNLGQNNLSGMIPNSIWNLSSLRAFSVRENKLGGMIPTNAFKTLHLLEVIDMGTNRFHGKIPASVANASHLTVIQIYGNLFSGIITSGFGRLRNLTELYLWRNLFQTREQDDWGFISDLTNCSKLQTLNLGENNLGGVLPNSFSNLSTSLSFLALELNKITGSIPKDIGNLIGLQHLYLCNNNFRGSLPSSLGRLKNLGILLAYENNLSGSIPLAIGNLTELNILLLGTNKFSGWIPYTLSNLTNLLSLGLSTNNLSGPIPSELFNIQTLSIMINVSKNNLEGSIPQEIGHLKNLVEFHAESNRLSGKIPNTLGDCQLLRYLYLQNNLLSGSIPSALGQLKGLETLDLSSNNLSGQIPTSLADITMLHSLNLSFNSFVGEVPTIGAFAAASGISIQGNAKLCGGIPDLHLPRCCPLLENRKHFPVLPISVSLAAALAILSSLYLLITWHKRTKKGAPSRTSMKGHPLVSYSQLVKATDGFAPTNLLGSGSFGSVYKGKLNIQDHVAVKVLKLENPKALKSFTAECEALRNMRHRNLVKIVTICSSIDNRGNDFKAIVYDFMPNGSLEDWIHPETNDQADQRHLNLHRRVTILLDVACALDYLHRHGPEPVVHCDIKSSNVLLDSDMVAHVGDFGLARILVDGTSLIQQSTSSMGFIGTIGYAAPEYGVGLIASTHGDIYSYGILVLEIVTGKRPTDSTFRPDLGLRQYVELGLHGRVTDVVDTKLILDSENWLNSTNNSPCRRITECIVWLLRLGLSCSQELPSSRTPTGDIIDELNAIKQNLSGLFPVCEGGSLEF
Procedure, shortened: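 Ubi::XA21 Kitaake plants (3–4 weeks, hydroponic) were used. Leaves were cut into ~0.3 to 0.5 mm strips and floated on water overnight at room temperature. Strips were then incubated with water or peptide (1 μM) in sealed tubes. Ethylene accumulated in the headspace over 4 h was measured by gas chromatography.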

[2] = biological target: T1, XA21; test: ROS production; assay type: cell-based, rice (Oryza sativa ssp. japonica)
Procedure, shortened: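 Leaves of 4- to 6-week-old hydroponic Kitaake and Ubi::XA21 plants were cut along the midvein into 1–1.5 mm pieces and floated overnight on autoclaved ddH2O. Two pieces per well went into L-012 plus horseradish peroxidase (0.5 to 2 mg/ml), with peptide or mock (ddH2O or peptide buffer). Chemiluminescence was read for 3 h at 0.5 s per reading, n = 6. EC50 was the half-maximal total 3-h ROS over a peptide concentration series.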

Row | Molecule | Ethylene production, result in words [1] | EC50 [2] [µM]
1 | HVGGGDYPPPGANPKHDPPPR [RaxX21-Y] | but not RaxX21-Y | –
2 | CC(C)C[C@H](N)C(=O)N[C@@H](Cc1c[nH]c2ccccc12)C(=O)N[C@@H](CCCCN)C(=O)N[C@@H](Cc1c[nH]cn1)C(=O)N[C@H](C(=O)NCC(=O)NCC(=O)NCC(=O)N[C@@H](CC(=O)O)C(=O)N[C@@H](Cc1ccc(OS(=O)(=O)O)cc1)C(=O)N1CCC[C@H]1C(=O)N1CCC[C@H]1C(=O)N1CCC[C@H]1C(=O)NCC(=O)N[C@@H](C)C(=O)N[C@@H](CC(N)=O)C(=O)N1CCC[C@H]1C(=O)N[C@@H](CCCCN)C(=O)N[C@@H](Cc1c[nH]cn1)C(=O)N[C@@H](CC(=O)O)C(=O)N1CCC[C@H]1C(=O)N1CCC[C@H]1C(=O)N1CCC[C@H]1C(=O)N[C@@H](CCCNC(=N)N)C(=O)O)C(C)C [RaxX24-sY] (H-LWKHVGGGD[sY]PPPGANPKHDPPPR-OH; N-terminus and C-terminus assumed) | – | ~0.03
